Screens from PubChem BioAssay.
HKDC1 activator = increases human hexokinase HKDC1 activity. recombinant HKDC1, G6PDH/diaphorase resazurin fluorescence; stronger effect = lower value. activity change, negative = activation, % at 20 µM. actives 0.056% (n = 340,000);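 active = activation of 40% or more at 20 µM, a change of -40% or lower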
Target sequence (Q2TB90 whole entry, looked up): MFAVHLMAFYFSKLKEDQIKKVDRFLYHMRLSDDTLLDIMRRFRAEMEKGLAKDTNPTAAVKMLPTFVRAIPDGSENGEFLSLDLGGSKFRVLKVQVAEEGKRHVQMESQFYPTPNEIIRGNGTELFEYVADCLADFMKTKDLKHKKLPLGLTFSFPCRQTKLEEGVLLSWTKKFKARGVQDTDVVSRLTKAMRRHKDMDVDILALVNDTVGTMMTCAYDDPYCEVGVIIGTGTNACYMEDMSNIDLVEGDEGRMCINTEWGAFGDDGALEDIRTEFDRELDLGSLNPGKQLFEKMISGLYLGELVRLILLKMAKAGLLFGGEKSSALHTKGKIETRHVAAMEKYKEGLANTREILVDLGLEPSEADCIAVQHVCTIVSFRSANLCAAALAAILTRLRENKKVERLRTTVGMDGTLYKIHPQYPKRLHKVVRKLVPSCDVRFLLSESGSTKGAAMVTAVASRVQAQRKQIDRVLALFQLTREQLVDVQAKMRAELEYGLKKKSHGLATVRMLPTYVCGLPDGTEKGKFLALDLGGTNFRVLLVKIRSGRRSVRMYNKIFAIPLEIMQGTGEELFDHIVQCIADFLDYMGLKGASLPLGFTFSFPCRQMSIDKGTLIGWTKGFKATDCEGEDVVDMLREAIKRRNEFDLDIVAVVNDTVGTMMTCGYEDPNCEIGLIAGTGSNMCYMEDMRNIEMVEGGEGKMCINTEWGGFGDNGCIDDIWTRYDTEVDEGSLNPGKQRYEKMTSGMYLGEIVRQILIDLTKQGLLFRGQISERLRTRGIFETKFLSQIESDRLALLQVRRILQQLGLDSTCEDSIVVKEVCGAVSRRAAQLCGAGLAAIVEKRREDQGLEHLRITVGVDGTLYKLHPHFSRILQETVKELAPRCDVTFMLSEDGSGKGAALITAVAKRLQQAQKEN
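Signal: coupled resazurin-to-resorufin fluorescence, Ex 525/Em 613 nm. Test system: in-house human HKDC1 enzyme, G6PDH and diaphorase coupling enzymes. Quantity: HKDC1 5 µg/mL. Timing: 90 min reaction at room temperature, dark.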
* = called active by the depositor. These entries were drawn from the full list.

SMILES | HKDC1 activator
CCCOc1ccc(/C=N/NC(=S)Nc2ccccc2[N+](=O)[O-])c(O)c1 | -48*
Cc1oc2c(c1C(=O)c1ccccc1)C(=O)C(=O)c1ccccc1-2 | 42
O=C(CCl)N(c1ccc(Cl)cc1)c1c[nH]c2ccccc12 | 41
Cc1cc(NC(=S)NC(=O)c2ccccc2)ccc1-c1cc2ccccc2oc1=O | -47*
O=C1NN(c2cccc(Br)c2)C(=O)/C1=C/c1ccc(-c2cc([N+](=O)[O-])ccc2O)o1 | 62
Cc1sc(-c2ccccn2)nc1OC(=O)c1ccc(F)cc1F | -50*
Cc1cc(C)n2nc(SCc3nnc(SCc4ccccc4C)s3)nc2n1 | 53
COc1ccc(-n2c(C)cc(C(=O)CCl)c2C)cc1 | 35
O=C(O)c1cccc2cccc(-c3c4ccc(=O)c(O)c-4oc4c(O)c(O)ccc34)c12 | 70
CC(C)(C)c1nnc(N/N=C/c2cc(Br)ccc2O)n(N)c1=O | -43*
CCCc1nc2c(c(=O)c3ccccc3n2C)c(=O)n1-c1ccc(F)cc1 | 51
O=[N+]([O-])c1ccc(N/N=C/c2ccc(O)c(O)c2O)c(S(=O)(=O)N2CCOCC2)c1 | 38
Cc1cc(C)nc(/N=c2/ssnc2Cl)c1 | -137*
CCOC(=O)c1c(NC(=O)CSc2nnnn2-c2ccc(OC)cc2)sc(C)c1C | -48*
CCOc1ccccc1Nc1nnc(SCc2nnc(-c3cc(OC)c(OC)c(OC)c3)o2)s1 | 48
O=C(O)[C@@H](c1ccccc1)N1Cc2ccccc2C1=O | 52
O=Cc1ccc(Sc2nnc(-c3ccccc3)o2)c([N+](=O)[O-])c1 | 43
O=C(C#Cc1ccccc1)c1cccc([N+](=O)[O-])c1 | 37
CN(C)CC1CCC/C(=C\c2ccc(OC(=O)c3ccc(Cl)cc3)cc2)C1=O (stereo not drawn) | 37
C[c-]1[c-](C)[c-](C)[c-](C)[c-]1C.[Fe].c1cc2nccc(N3CCCC3)[c-]2c1 (stereo not drawn) | 49
Oc1ccc(/C=N/Nc2ncc(Br)cn2)c(O)c1 | 39
O=C(COc1ccccc1/C=C\c1[nH]c(=O)[nH]c(=O)c1[N+](=O)[O-])Nc1ccccc1 | 40
COc1ccc(-c2nc3c(C(=O)NCCN(C)C)cccc3c3ccccc23)cc1 | 39
CC(C)c1ccc(S(=O)(=O)/N=C2/C=C(Sc3ncn[nH]3)C(=O)c3ccccc32)cc1 | 64
O=C1NC(=S)S/C1=C\C=C\c1ccc([N+](=O)[O-])o1 | 38
SMILES | HKDC1 activator
Cc1c(C(=O)Oc2ccc(-c3cnc4ccccc4n3)cc2)cccc1[N+](=O)[O-] | -89*
O=C(NCCc1ccccc1)C(c1cccs1)N(C(=O)CCl)c1ccc(Cl)cc1 (stereo not drawn) | 37
CCc1ccc2c(c1)C(NC(C)=O)C(=O)N2CCN1CCOCC1 (stereo not drawn) | 80
NS(=O)(=O)c1ccc(N/N=C/c2ccc(O)c(O)c2O)c([N+](=O)[O-])c1 | 36
Cc1ccc(C)c(-n2c3nc(=O)[nH]c(=O)c-3cc3cc([N+](=O)[O-])ccc32)c1 | 47
CCCC(=O)N1CCN(Cc2ccc3c(c2)OCO3)CC1 | -57*
O=C(OCC(=O)N1CCN(C(=O)c2ccco2)CC1)c1cc(-c2ccco2)nc2ccccc12 | 37
CC(=O)NC1C(=O)N(CCN2CCOCC2)c2ccc(C)cc21 (stereo not drawn) | 86
COc1ccc([C@@H]2C[C@H](c3ccccc3)Oc3cc(OC)c(OC)c(OC)c32)cc1 | 37
CC(=O)Nc1ccc(C2=NNC(=Nc3cccc(S(=O)(=O)N(C)C)c3)SC2)cc1 | -284*
CC(=NNC(=S)N1CCN(C2CCCCCC2)CC1)c1ccccn1 | -42*
O=C1C=CC(=O)C(C2=C3C(=O)N(CCc4ccccc4)CC(=O)N3CCC2)=C1 | 63
O=C(O)c1[nH]c2ccccc2c1C(c1cc(Cl)cc([N+](=O)[O-])c1O)c1c(C(=O)O)[nH]c2ccccc12 | 38
COC1=C(C)C(=O)C2=C(C1=O)C1C3CC4=C(C(=O)C(OC)=C(C)C4=O)C(CNC(=O)C(C)=O)N3C(C#N)C(C2)N1C (stereo not drawn) | 60
COc1ccc(C(=O)/C=C/Sc2nc3ccccc3o2)cc1 | 38
O=C(O)c1ccc2c(=O)n(-c3ccccc3)c(=S)[nH]c2c1 | 84
O=C1/C(=C\c2ccc(Cl)c(Cl)c2)CN(C(=O)CCN2CCOCC2)C/C1=C/c1ccc(Cl)c(Cl)c1 | 61
COc1ccc(CN2C(=O)c3cccnc3C2Nc2cc(Cl)ccc2OC)cc1 (stereo not drawn) | 52
COC(=O)c1ccc2c(c1)C(C)(C)C(/C=C/c1ccccc1O)=[N+]2C | 38
CC(=O)n1cc(N(C(=O)CCl)c2ccc(C)cc2)c2ccccc21 | 41
Cc1cc(C(=O)CCl)c(C)n1CCc1ccc(Cl)cc1 | 39
CCOC(=O)/C=C(\C)Sc1cc(O)c2ccccc2c1O | 57
Cn1c(/N=C/c2c(O)ccc3ccccc23)nc2ccccc21 | 54
Cc1cccn2c(=O)c3cc(C(N)=S)c(=N)n(CCCN4CCOCC4)c3nc12 | -54*
CCc1ccc(S(=O)(=O)Nc2ccc(O)c3ccccc23)cc1 | 44
SMILES | HKDC1 activator
COP(=O)(OC)c1ccc(NCc2cc(O)ccc2O)cc1 | 43
COc1ccccc1N(C)S(=O)(=O)c1ccc(Cl)c(C(=O)NCC2(N(C)C)CCCCC2)c1 | 42
Cc1cccc(-n2c3nc(=O)[nH]c(=O)c-3cc3cc([N+](=O)[O-])ccc32)c1 | 42
O=C(CSc1nc(-c2ccc(F)cc2)nc2c1Cc1ccccc1O2)Nc1cccc(C(=O)O)c1 | 57
CCc1ccc(S(=O)(=O)NCCc2cn3ccccc3n2)s1 | 39
CC(NNC(=S)N1CCN(c2ccccn2)CC1)c1nccc2ccccc12 (stereo not drawn) | -42*
O=C1NC(=S)N/C1=C/c1cc2c(cc1[N+](=O)[O-])OCO2 | -67*
Cc1ccc(N=Nc2ccc(O)c3ncccc23)cc1C | -43*
C/C(=N\NC(=O)c1c(C)nc2ccccn12)c1ccc(O)cc1O | -45*
CCOc1ccc(S(=O)(=O)Nc2cc(SCC(=O)O)c(O)c3ccccc23)cc1 | 60
